The source of these data is ChEMBL document CHEMBL4376814, “Novel cyclin-dependent kinase 9 (CDK9) inhibitor with suppression of cancer stemness activity against non-small-cell lung cancer” (Eur J Med Chem, 2019).

Assay [1] concerns the target Serine/threonine-protein kinase 33 (Homo sapiens) (UniProt Q9BYT3). Nature of the assay: Inhibition of recombinant full-length human STK33 at 1 uM using myelin basic protein as substrate measured after 40 mins in presence of [gamma33P]ATP by scintillation counting method relative to control.
Assay [2] concerns the target Mitogen-activated protein kinase kinase kinase 2 (Homo sapiens) (UniProt Q9Y2U5). Kind of assay: Inhibition of full-length recombinant human MEKK2 at 1 uM using myelin basic protein as substrate measured after 40 mins in presence of [gamma33P]ATP by scintillation counting method relative to control. The method, boiled down: (§1)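 Percent inhibition of kinase activity at a single compound concentration, measured by the outsourced Eurofins KinaseProfiler panel. Values are the mean of two independent experiments.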

Assay [3] relates to NCI-H1299. Kind of assay: Induction of apoptosis in human H1299 cells assessed as late apoptotic cells at 1 uM after 48 hrs by AnnexinV-FITC/PI staining-based flow cytometric analysis (reference value: 1.77%). Format: functional. For orientation: Flow cytometry measures light scatter and fluorescence of single cells or particles in a stream.
Assay [4] concerns the target Serine/threonine-protein kinase WNK1 (Homo sapiens) (UniProt Q9H4A3). Kind of assay: Inhibition of recombinant human WNK1 (1 to 491 residues) at 1 uM using MBP as substrate measured after 120 mins in presence of [gamma33P]ATP by scintillation counting method relative to control.
For assay [5], the target named is Tyrosine-protein kinase JAK3 (Homo sapiens) (UniProt P52333). Nature of the assay: Inhibition of recombinant human JAK3 (781 to end residues) at 1 uM using GGEEEEYFELVKKKK as substrate measured after 40 mins in presence of [gamma33P]ATP by scintillation counting method relative to control.
The species named for another assay is Mus musculus. Nature of the assay: Inhibition of recombinant full-length mouse LYN N425D mutant at 1 uM using poly(Glu, Tyr) 4:1 as substrate measured after 40 mins in presence of [gamma33P]ATP by scintillation counting method relative to control.
Assay [6] has as its target Ribosomal protein S6 kinase alpha-6 (Homo sapiens) (UniProt Q9UK32). Kind of assay: Inhibition of recombinant full-length human Rsk4 at 1 uM using LRRASLG as substrate measured after 40 mins in presence of [gamma33P]ATP by scintillation counting method relative to control.
Assay [7] deals with Interferon-induced, double-stranded RNA-activated protein kinase (Homo sapiens) (UniProt P19525). Kind of assay: Inhibition of recombinant human PKR (252 to end residues) at 1 uM using RSRSRSRSRSRSRSR as substrate measured after 40 mins in presence of [gamma33P]ATP by scintillation counting method relative to control. The method, boiled down:
(§2)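 Single-point inhibition at 1 µM was measured in the Eurofins KinaseProfiler panel. Values are the mean of two independent experiments.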

Assay [8] relates to A549. Kind of assay: Induction of cell cycle arrest in human A549 cells assessed as increase in accumulation of cells at G2/M phase at 1 uM after 24 hrs by propidium iodide/RNase staining based flow cytometric analysis. In kind it is functional. The method, boiled down: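 A549 and H1299 plated at 5×10^5 cells/mL in 6-well plates, treated after adherence for 24 h. Washed with PBS, fixed overnight in ice-cold 75% ethanol, stained with propidium iodide plus RNase A for 30 min at 37 °C, analysed by flow cytometry for phase distribution. Means ± SD, three independent experiments.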

The target of assay [9] is Tyrosine-protein kinase CSK (Homo sapiens) (UniProt P41240). Kind of assay: Inhibition of recombinant full-length human CSK at 1 uM using poly(Glu, Tyr) 4:1 as substrate measured after 40 mins in presence of [gamma33P]ATP by scintillation counting method relative to control. The method, boiled down: as §2
In assay [10] the test system is A549. Kind of assay: Antiproliferative activity against human A549 cells assessed as inhibition of cell viability at 1 uM after 72 hrs by CCK-8 assay relative to control. Format: functional. As to conditions: A549, 72 h. In a few lines: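 Single-concentration viability screen using CCK-8. Cells were seeded at 3000/well and treated for 72 h. A450 read after 1-4 h with reagent. Percent inhibition calculated against untreated control and blank wells as (Ac−As)/(Ac−Ab)×100%.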
(In general: Tetrazolium assays rely on reduction of a dye to a coloured formazan, in cell work by metabolically active cells.)

For assay [11], the target named is Dual specificity tyrosine-phosphorylation-regulated kinase 1B (Homo sapiens) (UniProt Q9Y463). Kind of assay: Inhibition of recombinant full-length human DYRK1B at 1 uM using RRRFRPASPLRGPPK as substrate measured after 40 mins in presence of [gamma33P]ATP by scintillation counting method relative to control.
Assay [12] deals with NCI-H1299. Kind of assay: Antitumour activity against human H1299 cells xenografted in Balb/c mouse assessed as inhibition of tumour growth at 80 mg/kg, po administered for 21 days by digital caliper method relative to control. Format: functional. The following applies: 504 h, read-out: TGI. In a few lines: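 Female nude mice, 6-8 weeks old, injected subcutaneously with 1×10^6 H1299 cells (100 µL of a 1×10^7/mL suspension in serum-free medium). At 100-120 mm3, randomized into groups of 5. Dosed orally each day for 21 days with drug dissolved in DMSO, or with vehicle. Caliper measurements and body weight taken every other day. Volume = short²×long×0.5. Growth inhibition based on change in volume relative to vehicle. Tumours weighed at the end.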
In general terms: Xenograft models place foreign cells or tissue in a host animal.

Assay [13] has as its target Muscle, skeletal receptor tyrosine-protein kinase (Homo sapiens) (UniProt O15146). Nature of the assay: Inhibition of recombinant human MUSK (530 to end residues) at 1 uM using myelin basic protein as substrate measured after 40 mins in presence of [gamma33P]ATP by scintillation counting method relative to control.
Assay [14] addresses Vascular endothelial growth factor receptor 1 (Homo sapiens) (UniProt P17948). Nature of the assay: Inhibition of recombinant human Flt1 (783 to end residues) at 1 uM using KKKSPGEYVNIEFG as substrate measured after 40 mins in presence of [gamma33P]ATP by scintillation counting method relative to control.
In assay [15] the target is Serine/threonine-protein kinase PLK3 (Homo sapiens) (UniProt Q9H4B4). Kind of assay: Inhibition of recombinant human Plk3 (19 to 301 residues) at 1 uM using casein as substrate measured after 40 mins in presence of [gamma33P]ATP by scintillation counting method relative to control. In a few lines:
as §2

Assay [16] addresses Serine/threonine-protein kinase 25 (Homo sapiens) (UniProt O00506). Nature of the assay: Inhibition of human STK25 (1 to 308 residues) at 1 uM using RLGRDKYKTLRQIRQ as substrate measured after 40 mins in presence of [gamma33P]ATP by scintillation counting method relative to control. In a few lines:
as §1

Assay [17] concerns Platelet-derived growth factor receptor alpha (Homo sapiens), P16234 [V561D]. Kind of assay: Inhibition of recombinant human PDGFRalpha (550 to end residues) V561D mutant at 1 uM using GGMEDIYFEFMGGKKK as substrate measured after 40 mins in presence of [gamma33P]ATP by scintillation counting method relative to control.
In a further assay the target is CDK4/Cyclin D3 (Homo sapiens, UniProt P11802). Kind of assay: Inhibition of recombinant full-length human CDK4/cyclinD3 using Rb fragment as substrate measured after 40 mins in presence of [gamma33P]ATP by scintillation counting method. Format: protein-complex assay.
Assay [18] deals with Tyrosine-protein kinase TXK (Homo sapiens) (UniProt P42681). Kind of assay: Inhibition of human Txk (256 to end residues) at 1 uM using GEEPLYWSFPAKKK as substrate measured after 40 mins in presence of [gamma33P]ATP by scintillation counting method relative to control. In a few lines:
as §1

For assay [19], the system named is A549. Kind of assay: Induction of apoptosis in human A549 cells assessed as early apoptotic cells at 1 uM after 48 hrs by AnnexinV-FITC/PI staining-based flow cytometric analysis (reference value: 2.91%). Format: functional.

Structures are written as SMILES. The source made the active and inactive calls. No cut-off for these calls is given here.

Sequence of Muscle, skeletal receptor tyrosine-protein kinase (Homo sapiens) (O15146 whole entry): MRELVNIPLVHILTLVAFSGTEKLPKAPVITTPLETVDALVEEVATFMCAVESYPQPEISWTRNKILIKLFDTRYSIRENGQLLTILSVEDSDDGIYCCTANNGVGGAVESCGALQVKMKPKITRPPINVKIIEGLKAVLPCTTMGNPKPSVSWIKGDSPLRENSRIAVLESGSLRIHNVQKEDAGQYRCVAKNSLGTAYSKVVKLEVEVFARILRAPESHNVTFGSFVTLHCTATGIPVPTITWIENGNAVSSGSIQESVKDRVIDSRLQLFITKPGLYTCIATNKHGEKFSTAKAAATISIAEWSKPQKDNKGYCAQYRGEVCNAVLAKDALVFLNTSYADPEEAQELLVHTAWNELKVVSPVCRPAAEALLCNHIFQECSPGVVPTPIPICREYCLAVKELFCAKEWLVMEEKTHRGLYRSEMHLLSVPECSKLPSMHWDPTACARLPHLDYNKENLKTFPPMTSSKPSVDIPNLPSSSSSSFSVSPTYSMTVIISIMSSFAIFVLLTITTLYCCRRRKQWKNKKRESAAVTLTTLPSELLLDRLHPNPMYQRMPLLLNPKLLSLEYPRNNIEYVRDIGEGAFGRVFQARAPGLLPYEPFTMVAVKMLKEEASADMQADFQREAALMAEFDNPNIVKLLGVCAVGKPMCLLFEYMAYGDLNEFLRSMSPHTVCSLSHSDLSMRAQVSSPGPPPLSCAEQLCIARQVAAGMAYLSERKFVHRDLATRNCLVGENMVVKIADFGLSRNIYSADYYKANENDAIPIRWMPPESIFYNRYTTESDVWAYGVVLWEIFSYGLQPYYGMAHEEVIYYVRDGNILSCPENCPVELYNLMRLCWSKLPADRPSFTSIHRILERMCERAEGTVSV
Sequence of Serine/threonine-protein kinase 33 (Homo sapiens) (Q9BYT3 whole entry, looked up): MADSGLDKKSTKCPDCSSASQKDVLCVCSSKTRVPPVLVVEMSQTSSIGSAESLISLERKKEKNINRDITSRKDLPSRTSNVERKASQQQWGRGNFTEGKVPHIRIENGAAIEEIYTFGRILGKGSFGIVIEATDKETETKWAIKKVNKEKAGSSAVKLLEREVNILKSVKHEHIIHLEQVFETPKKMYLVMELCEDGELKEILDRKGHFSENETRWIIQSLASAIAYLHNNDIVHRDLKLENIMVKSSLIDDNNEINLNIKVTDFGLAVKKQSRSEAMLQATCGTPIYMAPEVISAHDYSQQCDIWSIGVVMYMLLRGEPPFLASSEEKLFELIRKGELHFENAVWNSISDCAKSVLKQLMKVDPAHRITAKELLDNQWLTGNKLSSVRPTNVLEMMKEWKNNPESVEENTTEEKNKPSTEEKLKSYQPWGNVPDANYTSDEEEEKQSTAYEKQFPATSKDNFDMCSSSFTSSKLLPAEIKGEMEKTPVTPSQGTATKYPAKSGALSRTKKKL
Sequence of Tyrosine-protein kinase JAK3 (Homo sapiens) (P52333 whole entry): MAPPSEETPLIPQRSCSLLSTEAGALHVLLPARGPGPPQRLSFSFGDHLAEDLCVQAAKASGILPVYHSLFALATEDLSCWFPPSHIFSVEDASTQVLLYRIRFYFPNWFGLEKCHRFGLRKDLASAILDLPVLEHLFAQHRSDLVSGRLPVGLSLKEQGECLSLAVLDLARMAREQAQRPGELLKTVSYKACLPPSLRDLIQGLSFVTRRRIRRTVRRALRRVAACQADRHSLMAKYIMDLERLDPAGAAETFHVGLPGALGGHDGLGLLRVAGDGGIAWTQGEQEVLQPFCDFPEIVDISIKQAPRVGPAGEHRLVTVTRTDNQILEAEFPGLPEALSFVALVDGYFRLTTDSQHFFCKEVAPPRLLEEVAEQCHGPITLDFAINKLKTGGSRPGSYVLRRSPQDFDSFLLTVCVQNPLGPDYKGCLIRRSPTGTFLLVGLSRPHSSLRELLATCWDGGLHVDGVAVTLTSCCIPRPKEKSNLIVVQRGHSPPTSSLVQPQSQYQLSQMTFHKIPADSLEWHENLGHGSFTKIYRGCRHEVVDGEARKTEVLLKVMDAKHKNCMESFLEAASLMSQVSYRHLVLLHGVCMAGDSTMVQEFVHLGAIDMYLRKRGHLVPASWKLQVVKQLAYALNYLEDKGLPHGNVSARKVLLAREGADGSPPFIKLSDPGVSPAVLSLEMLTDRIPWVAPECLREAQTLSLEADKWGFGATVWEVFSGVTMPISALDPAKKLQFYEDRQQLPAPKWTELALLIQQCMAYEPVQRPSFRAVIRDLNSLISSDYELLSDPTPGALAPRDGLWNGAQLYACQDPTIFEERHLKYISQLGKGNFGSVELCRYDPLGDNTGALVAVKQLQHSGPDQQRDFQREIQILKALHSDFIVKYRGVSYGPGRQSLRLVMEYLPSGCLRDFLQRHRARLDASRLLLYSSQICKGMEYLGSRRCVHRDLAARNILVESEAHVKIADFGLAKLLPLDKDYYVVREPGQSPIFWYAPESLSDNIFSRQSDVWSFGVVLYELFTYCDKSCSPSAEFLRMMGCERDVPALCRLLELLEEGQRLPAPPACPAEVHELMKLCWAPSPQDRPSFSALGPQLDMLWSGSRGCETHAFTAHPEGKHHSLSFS
Sequence of Tyrosine-protein kinase CSK (Homo sapiens) (P41240 2-450 limits assumed): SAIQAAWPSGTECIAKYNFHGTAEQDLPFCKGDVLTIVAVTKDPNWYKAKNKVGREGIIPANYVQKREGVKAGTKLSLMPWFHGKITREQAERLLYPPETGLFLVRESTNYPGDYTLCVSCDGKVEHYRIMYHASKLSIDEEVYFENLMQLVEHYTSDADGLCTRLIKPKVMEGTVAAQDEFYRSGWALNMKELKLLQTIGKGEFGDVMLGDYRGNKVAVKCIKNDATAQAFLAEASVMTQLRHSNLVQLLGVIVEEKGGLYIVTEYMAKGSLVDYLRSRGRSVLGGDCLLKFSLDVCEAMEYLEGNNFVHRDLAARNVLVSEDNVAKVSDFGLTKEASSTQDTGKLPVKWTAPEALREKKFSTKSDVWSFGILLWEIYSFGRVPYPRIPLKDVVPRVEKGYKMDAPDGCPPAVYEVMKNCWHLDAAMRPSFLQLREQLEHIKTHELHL
Sequence of Vascular endothelial growth factor receptor 1 (Homo sapiens) (P17948 whole entry, the tested form may be a part): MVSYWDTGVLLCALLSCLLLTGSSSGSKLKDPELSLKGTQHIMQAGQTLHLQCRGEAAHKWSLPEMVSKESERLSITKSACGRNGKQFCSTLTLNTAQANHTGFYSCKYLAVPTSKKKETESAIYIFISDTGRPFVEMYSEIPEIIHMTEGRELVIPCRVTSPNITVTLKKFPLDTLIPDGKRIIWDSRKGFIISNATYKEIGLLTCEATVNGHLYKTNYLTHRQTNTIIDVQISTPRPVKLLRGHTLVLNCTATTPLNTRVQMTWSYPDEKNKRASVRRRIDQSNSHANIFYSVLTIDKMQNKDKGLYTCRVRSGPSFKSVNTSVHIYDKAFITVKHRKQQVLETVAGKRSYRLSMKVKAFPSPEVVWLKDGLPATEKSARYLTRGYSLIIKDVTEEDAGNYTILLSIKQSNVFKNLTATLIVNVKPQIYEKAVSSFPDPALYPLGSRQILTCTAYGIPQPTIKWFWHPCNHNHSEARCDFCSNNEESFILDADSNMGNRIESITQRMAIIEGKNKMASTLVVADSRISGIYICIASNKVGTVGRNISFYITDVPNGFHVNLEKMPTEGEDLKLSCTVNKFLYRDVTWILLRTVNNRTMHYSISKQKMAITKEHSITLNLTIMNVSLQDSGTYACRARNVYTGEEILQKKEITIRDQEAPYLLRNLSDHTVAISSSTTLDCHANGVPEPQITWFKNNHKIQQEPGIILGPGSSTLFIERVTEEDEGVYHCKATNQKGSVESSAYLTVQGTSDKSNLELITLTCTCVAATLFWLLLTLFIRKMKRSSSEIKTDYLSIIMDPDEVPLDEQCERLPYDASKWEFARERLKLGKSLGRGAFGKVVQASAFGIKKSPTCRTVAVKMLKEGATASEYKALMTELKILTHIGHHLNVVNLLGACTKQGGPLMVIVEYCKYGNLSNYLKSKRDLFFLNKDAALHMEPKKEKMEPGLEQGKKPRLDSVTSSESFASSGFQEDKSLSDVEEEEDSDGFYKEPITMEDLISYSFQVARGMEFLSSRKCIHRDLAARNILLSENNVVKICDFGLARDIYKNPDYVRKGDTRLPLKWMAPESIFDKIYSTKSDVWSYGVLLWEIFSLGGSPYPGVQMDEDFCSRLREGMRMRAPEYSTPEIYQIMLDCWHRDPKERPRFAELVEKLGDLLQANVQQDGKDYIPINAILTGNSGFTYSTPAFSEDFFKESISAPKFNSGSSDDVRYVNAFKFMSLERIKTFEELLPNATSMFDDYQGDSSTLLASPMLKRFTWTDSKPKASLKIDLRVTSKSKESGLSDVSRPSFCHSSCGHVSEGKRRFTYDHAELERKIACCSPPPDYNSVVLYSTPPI
Sequence of Dual specificity tyrosine-phosphorylation-regulated kinase 1B (Homo sapiens) (Q9Y463 whole entry, looked up): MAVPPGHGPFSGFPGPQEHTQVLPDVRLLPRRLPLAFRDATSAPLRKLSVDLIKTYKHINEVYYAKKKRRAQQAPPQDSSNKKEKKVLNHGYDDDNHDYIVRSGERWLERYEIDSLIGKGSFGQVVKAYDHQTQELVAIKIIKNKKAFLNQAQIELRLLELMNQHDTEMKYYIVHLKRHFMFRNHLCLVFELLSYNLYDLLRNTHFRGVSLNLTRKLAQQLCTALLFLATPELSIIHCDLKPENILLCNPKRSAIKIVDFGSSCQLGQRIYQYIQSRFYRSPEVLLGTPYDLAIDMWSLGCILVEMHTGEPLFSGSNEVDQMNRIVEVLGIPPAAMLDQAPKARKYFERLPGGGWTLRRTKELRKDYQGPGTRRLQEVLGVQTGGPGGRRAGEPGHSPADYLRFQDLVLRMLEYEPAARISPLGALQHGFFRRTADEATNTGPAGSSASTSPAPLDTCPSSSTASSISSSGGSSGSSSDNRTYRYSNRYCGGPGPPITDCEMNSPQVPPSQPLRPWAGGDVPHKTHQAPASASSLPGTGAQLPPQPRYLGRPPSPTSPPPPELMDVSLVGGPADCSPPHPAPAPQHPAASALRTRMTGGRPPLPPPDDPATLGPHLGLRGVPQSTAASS

Consider `CN(C)C(=O)c1cc2cnc(Nc3ccc(NC(=O)CCCCCCCN=C=S)cc3)nc2n1C1CCCC1`, for which the inhibition came out at 27% in [1]; 27% in [2]; 6% in assay [4]; 83% in assay [5]; 36% in the assay filed under Mus musculus; 38% in [6]. The inhibition was 11% in assay [7]; 1% in assay [9]; 0% in [11]; 66% in assay [13]; 71% in assay [14]; 1% in [15]. In addition, the inhibition in assay [16] was -2%; in assay [17], 90%; in assay [18], 81%. Moreover, the Activity in the assay on NCI-H1299 [3] is recorded as 4.51%; in the assay on A549 [19], 1.06%. Moreover, the outcome with A549 [8] was Active. For the same compound, the inhibition at 1 µM with A549 [10] was 85.6%. In addition, in the assay on NCI-H1299 [12], the inhibition in vivo at 80 mg/kg is 94.7%. In addition, the IC50 at CDK4/Cyclin D3 is 148 nM.

As usually defined, the inhibition is the change of the read-out against control, counted positive when it falls. The term IC50 denotes the midpoint of a concentration-inhibition curve.
